Measured values reported in ChEMBL document CHEMBL3860025, “Antiproliferative and Anti-inflammatory Withanolides from Physalis angulata” (J Nat Prod, 2016).

What was measured:
[1] = Antiproliferative activity against human 22Rv1 cells assessed as inhibition of cell viability after 48 hrs by MTT reduction assay; assay type: functional, cell-based, CWR22R; conditions: 22Rv1, 48 h
Procedure, shortened: (§1)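 Cells grown in RPMI-1640 or EMEM with 10% FBS at 37 °C under 5% CO2. Seeded at 1 × 10^4 cells/well for 12 h, then exposed to a range of compound concentrations for 48 h. Viability read by MTT reduction. 5-Fluorouracil was the positive control. Each assay was repeated three times, and IC50 reported as mean ± SD.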

[2] = Antiinflammatory activity in mouse RAW264.7 cells assessed as inhibition of LPS-induced nitric oxide production after 24 hrs by Griess assay; assay type: functional, cell-based; conditions: RAW264.7, 24 h
Procedure, shortened: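 RAW 264.7 macrophages seeded at 1 × 10^6 cells/well, then incubated 24 h at 37 °C with LPS (1 μg/mL), with or without test compounds. NO measured by Griess reagent (0.1% N-(1-naphthyl)ethylenediamine plus 1% sulfanilamide in 5% H3PO4), absorbance at 540 nm. NO concentration and inhibition rate calculated from a standard curve. Hydrocortisone served as positive control.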

[3] = Antiproliferative activity against human C4-2B cells assessed as inhibition of cell viability after 48 hrs by MTT reduction assay; assay type: functional, cell-based; conditions: LNCaP C4-2B; procedure, shortened: as §1
[4] = Antiproliferative activity against human A375-S2 cells assessed as inhibition of cell viability after 48 hrs by MTT reduction assay; assay type: functional, cell-based; conditions: A375-S2, 48 h; procedure, shortened: as §1
[5] = Antiproliferative activity against human A498 cells assessed as inhibition of cell viability after 48 hrs by MTT reduction assay; assay type: functional, cell-based; conditions: A498, 48 h; procedure, shortened: as §1
[6] = Antiproliferative activity against human ACHN cells assessed as inhibition of cell viability after 48 hrs by MTT reduction assay; assay type: functional, cell-based; procedure, shortened: as §1
[7] = Antiproliferative activity against human 786-0 cells assessed as inhibition of cell viability after 48 hrs by MTT reduction assay; assay type: functional, cell-based; conditions: 786-0, 48 h; procedure, shortened: as §1

Compound	IC50 [1] [nM]	IC50 [2] [nM]	IC50 [3] [nM]	IC50 [4] [nM]	IC50 [5] [nM]	IC50 [6] [nM]	IC50 [7] [nM]
CC(=O)O[C@H]1C[C@@](O)([C@H](C)[C@H]2CC(C)=C(C)C(=O)O2)[C@@]2(C)CC[C@H]3[C@@H](C[C@H]4O[C@]45CC=CC(=O)[C@]35C)[C@@]12O	2380	3420	270	3850	530	400	520
CC(=O)O[C@H]1[C@@H]2O[C@]2([C@H](C)[C@H]2CC(C)=C(C)C(=O)O2)[C@@]2(C)CC[C@H]3[C@@H](C[C@@H](O)[C@@]4(Cl)CC=CC(=O)[C@]34C)[C@@]12O	2280	1420	1070	5000	520	780	690
CC(=O)O[C@H]1C[C@@](O)([C@H](C)[C@H]2CC(C)=C(C)C(=O)O2)[C@@]2(C)CC[C@H]3[C@@H](C[C@@H](O)[C@@]4(O)CC=CC(=O)[C@]34C)[C@@]12O	> 10000	> 100000	> 10000	> 10000	> 10000	> 10000	> 10000
CC(=O)O[C@H]1[C@@H]2O[C@]2([C@H](C)[C@H]2CC(C)=C(C)C(=O)O2)[C@@]2(C)CC[C@H]3[C@@H](C[C@@H](O)[C@@]4(O)CC=CC(=O)[C@]34C)[C@@]12O	> 10000	59500	> 10000	> 10000	> 10000	> 10000	> 10000
